biological target: Albumin (Bos taurus, UniProt P02769); test: Inhibition of glycation of bovine serum albumin assessed as advanced glycated end product measured after 7 days by spectrofluorimeter in presence of glucose anhydrous; settings: not given
How it was run: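 BSA (10 mg/mL) incubated with anhydrous glucose (50 mg/mL) in 67 mM sodium phosphate buffer, pH 7.4, containing 3 mM sodium azide; compounds dissolved in DMSO. Incubation 37 °C for 7 days. Then 100% trichloroacetic acid added and the mixture centrifuged at 15,000 rpm, 4 min, 4 °C. A PBS, pH 10, was also prepared.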

Chain of Albumin (P02769 whole entry): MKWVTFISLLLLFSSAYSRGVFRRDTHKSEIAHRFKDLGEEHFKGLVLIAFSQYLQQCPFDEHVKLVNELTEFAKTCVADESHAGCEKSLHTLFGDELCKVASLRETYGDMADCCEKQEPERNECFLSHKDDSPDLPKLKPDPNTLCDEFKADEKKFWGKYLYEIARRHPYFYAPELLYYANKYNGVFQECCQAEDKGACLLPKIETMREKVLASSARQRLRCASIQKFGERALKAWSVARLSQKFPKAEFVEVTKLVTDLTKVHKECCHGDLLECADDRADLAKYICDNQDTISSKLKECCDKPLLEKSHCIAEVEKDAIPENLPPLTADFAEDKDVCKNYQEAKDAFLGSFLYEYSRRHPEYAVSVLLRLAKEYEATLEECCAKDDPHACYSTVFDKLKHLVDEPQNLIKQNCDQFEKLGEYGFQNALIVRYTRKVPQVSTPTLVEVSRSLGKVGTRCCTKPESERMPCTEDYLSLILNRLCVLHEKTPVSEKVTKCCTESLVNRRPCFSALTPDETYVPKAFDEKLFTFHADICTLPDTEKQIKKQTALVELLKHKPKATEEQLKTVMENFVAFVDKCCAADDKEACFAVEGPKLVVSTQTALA

Question: Which IC50 does the source give for `CC(C)(C)OC(=O)NCC(=O)N1CCC(c2noc3cc(F)ccc23)CC1` here?
Answer: Not Active

Question: For `O=C(CNC(=S)Nc1ccc(Cl)cc1)N1CCC(c2noc3cc(F)ccc23)CC1`, which IC50 is on record?
Answer: Not Active

Question: Which IC50 does the source give for `CC(C)(C)OC(=O)N1CCCC1C(=O)N1CCC(c2noc3cc(F)ccc23)CC1` (stereo not given) here?
Answer: Not Active

Question: `O=C(CNC(=S)Nc1cccc(Cl)c1)N1CCC(c2noc3cc(F)ccc23)CC1` was tested. Which IC50 did it give?
Answer: Not Active

same assay, conditions: read-out: IC50

Question: With `COc1cccc(NC(=S)NCC(=O)N2CCC(c3noc4cc(F)ccc34)CC2)c1` as the compound, how does the IC50 read?
Answer: 15.3 µM

Question: How did the IC50 turn out when `O=C(C1CCCN1C(=O)Nc1ccccc1)N1CCC(c2noc3cc(F)ccc23)CC1` (stereo not given) was run?
Answer: 340 µM

Question: Which IC50 does the source give for `COc1cccc(NC(=S)N2CCCC2C(=O)N2CCC(c3noc4cc(F)ccc34)CC2)c1` (stereo not given) here?
Answer: 20.5 µM

Question: Which IC50 does the source give for `O=C(NCC(=O)N1CCC(c2noc3cc(F)ccc23)CC1)Nc1ccc(Br)cc1` here?
Answer: 8.5 µM

Question: For `COc1ccc(NC(=O)N2CCCC2C(=O)N2CCC(c3noc4cc(F)ccc34)CC2)cc1` (stereo not given), which IC50 is on record?
Answer: 22.1 µM

Question: `O=C(C1CCCN1C(=S)Nc1ccc(F)cc1)N1CCC(c2noc3cc(F)ccc23)CC1` (stereo not given) was tested. Which IC50 did it give?
Answer: 70.9 µM

Question: How did the IC50 turn out when `O=C(C1CCCN1C(=S)Nc1ccc(Cl)cc1)N1CCC(c2noc3cc(F)ccc23)CC1` (stereo not given) was run?
Answer: 59.4 µM

Question: `O=C(CNC(=S)Nc1cccc(Br)c1)N1CCC(c2noc3cc(F)ccc23)CC1` was tested. Which IC50 did it give?
Answer: 4.9 µM

Question: For `O=C(C1CCCN1C(=S)Nc1cccc(Cl)c1)N1CCC(c2noc3cc(F)ccc23)CC1` (stereo not given), which IC50 is on record?
Answer: 126 µM

Question: Which IC50 does the source give for `O=C(C1CCCN1C(=S)Nc1ccccc1Br)N1CCC(c2noc3cc(F)ccc23)CC1` (stereo not given) here?
Answer: 7.8 µM

Question: How did the IC50 turn out when `O=C(NCC(=O)N1CCC(c2noc3cc(F)ccc23)CC1)Nc1cccc(Cl)c1` was run?
Answer: 144 µM

Question: `O=C(C1CCCN1C(=S)Nc1ccccc1)N1CCC(c2noc3cc(F)ccc23)CC1` (stereo not given) was tested. Which IC50 did it give?
Answer: 295 µM

Question: How did the IC50 turn out when `O=C(NCC(=O)N1CCC(c2noc3cc(F)ccc23)CC1)Nc1ccccc1F` was run?
Answer: 55.5 µM

Question: `O=C(C1CCCN1C(=O)Nc1cccc(Br)c1)N1CCC(c2noc3cc(F)ccc23)CC1` (stereo not given) was tested. Which IC50 did it give?
Answer: 6.9 µM

Question: With `COc1ccccc1NC(=O)N1CCCC1C(=O)N1CCC(c2noc3cc(F)ccc23)CC1` (stereo not given) as the compound, how does the IC50 read?
Answer: 30.6 µM

Question: `COc1cccc(NC(=O)NCC(=O)N2CCC(c3noc4cc(F)ccc34)CC2)c1` was tested. Which IC50 did it give?
Answer: 21.1 µM

Question: `COc1ccc(NC(=O)NCC(=O)N2CCC(c3noc4cc(F)ccc34)CC2)cc1` was tested. Which IC50 did it give?
Answer: 19.5 µM

Question: How did the IC50 turn out when `O=C(C1CCCN1C(=O)Nc1cccc(F)c1)N1CCC(c2noc3cc(F)ccc23)CC1` (stereo not given) was run?
Answer: 117 µM

Question: With `COc1cccc(NC(=O)N2CCCC2C(=O)N2CCC(c3noc4cc(F)ccc34)CC2)c1` (stereo not given) as the compound, how does the IC50 read?
Answer: 33.4 µM

Question: How did the IC50 turn out when `O=C(C1CCCN1C(=O)Nc1ccc(F)cc1)N1CCC(c2noc3cc(F)ccc23)CC1` (stereo not given) was run?
Answer: 76.1 µM

Question: With `O=C(NCC(=O)N1CCC(c2noc3cc(F)ccc23)CC1)Nc1ccc(F)cc1` as the compound, how does the IC50 read?
Answer: 75.8 µM

Question: How did the IC50 turn out when `O=C(NCC(=O)N1CCC(c2noc3cc(F)ccc23)CC1)Nc1cccc(Br)c1` was run?
Answer: 9.3 µM

Question: With `O=C(CNC(=S)Nc1ccccc1)N1CCC(c2noc3cc(F)ccc23)CC1` as the compound, how does the IC50 read?
Answer: 380 µM

Question: Which IC50 does the source give for `O=C(NCC(=O)N1CCC(c2noc3cc(F)ccc23)CC1)Nc1ccccc1` here?
Answer: 390 µM

Question: Which IC50 does the source give for `COc1ccccc1NC(=S)N1CCCC1C(=O)N1CCC(c2noc3cc(F)ccc23)CC1` (stereo not given) here?
Answer: 5.2 µM

Question: For `COc1ccccc1NC(=O)NCC(=O)N1CCC(c2noc3cc(F)ccc23)CC1`, which IC50 is on record?
Answer: 20.2 µM

Question: For `O=C(NCC(=O)N1CCC(c2noc3cc(F)ccc23)CC1)Nc1cccc(F)c1`, which IC50 is on record?
Answer: 100 µM

Question: How did the IC50 turn out when `COc1ccc(NC(=S)N2CCCC2C(=O)N2CCC(c3noc4cc(F)ccc34)CC2)cc1` (stereo not given) was run?
Answer: 3.9 µM

Question: How did the IC50 turn out when `O=C(CNC(=S)Nc1ccc(F)cc1)N1CCC(c2noc3cc(F)ccc23)CC1` was run?
Answer: 70.3 µM

Question: For `O=C(C1CCCN1C(=O)Nc1ccc(Br)cc1)N1CCC(c2noc3cc(F)ccc23)CC1` (stereo not given), which IC50 is on record?
Answer: 6.8 µM

Question: Which IC50 does the source give for `O=C(C1CCCN1C(=S)Nc1cccc(Br)c1)N1CCC(c2noc3cc(F)ccc23)CC1` (stereo not given) here?
Answer: 4.7 µM

Question: `C[C@@H]1O[C@@H](OC[C@H]2O[C@@H](Oc3c(-c4ccc(O)c(O)c4)oc4cc(O)cc(O)c4c3=O)[C@H](O)[C@@H](O)[C@@H]2O)[C@H](O)[C@H](O)[C@H]1O` [RUTIN] was tested. Which IC50 did it give?
Answer: 41.9 µM

Question: With `O=C(NCC(=O)N1CCC(c2noc3cc(F)ccc23)CC1)Nc1ccc(Cl)cc1` as the compound, how does the IC50 read?
Answer: 83.9 µM

Question: With `O=C(C1CCCN1C(=S)Nc1ccccc1F)N1CCC(c2noc3cc(F)ccc23)CC1` (stereo not given) as the compound, how does the IC50 read?
Answer: 7.8 µM

Question: With `O=C(C1CCCN1C(=O)Nc1cccc(Cl)c1)N1CCC(c2noc3cc(F)ccc23)CC1` (stereo not given) as the compound, how does the IC50 read?
Answer: 145 µM

Question: With `O=C(CNC(=S)Nc1ccccc1F)N1CCC(c2noc3cc(F)ccc23)CC1` as the compound, how does the IC50 read?
Answer: 9.1 µM

Question: How did the IC50 turn out when `O=C(C1CCCN1C(=O)Nc1ccc(Cl)cc1)N1CCC(c2noc3cc(F)ccc23)CC1` (stereo not given) was run?
Answer: 60.3 µM

Question: How did the IC50 turn out when `O=C(CNC(=S)Nc1ccccc1Br)N1CCC(c2noc3cc(F)ccc23)CC1` was run?
Answer: 6.3 µM

Question: For `COc1ccccc1NC(=S)NCC(=O)N1CCC(c2noc3cc(F)ccc23)CC1`, which IC50 is on record?
Answer: 4.1 µM

Question: `O=C(C1CCCN1C(=O)Nc1ccccc1F)N1CCC(c2noc3cc(F)ccc23)CC1` (stereo not given) was tested. Which IC50 did it give?
Answer: 54.8 µM

Question: `COc1ccc(NC(=S)NCC(=O)N2CCC(c3noc4cc(F)ccc34)CC2)cc1` was tested. Which IC50 did it give?
Answer: 3.6 µM

Reference: ChEMBL document CHEMBL2311433, “Inhibition of protein glycation by urea and thiourea derivatives of glycine/proline conjugated benzisoxazole analogue - synthesis and structure-activity studies” (Eur J Med Chem, 2013)
